According to article PMC10053325 (Cell chemical biology, 2020):
Changes are numbered by the printed parent chain.

Columns and labels:
[1] = target: SMAD4^R361H interaction with R-SMADs (Homo sapiens, UniProt Q13485, R361H); assay: R-SMADs selectivity profiling by TR-FRET; type: binding; settings: dose-response AUC; SMAD1/2/3/5/8
[2] = target: SMAD4^D351H/SMAD3 PPI (Homo sapiens, UniProt Q13485, D351H); assay: GST pull-down assay of GST-SMAD4-D351H with VF-SMAD3 in cell lysate; type: binding; settings: versus DMSO control
In short: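 HEK293T cells co-transfected with Venus-flag-SMAD3 and mutant GST-SMAD4 and lysed after 48 h in 0.5% Triton X-100 buffer (20 mM Tris-HCl, 150 mM NaCl, 5% glycerol, 2 mM EDTA). Lysate incubated with test compound 3 h rotating at 4°C, then glutathione beads 2 h at 4°C. Beads washed three times, boiled in SDS buffer, and bound SMAD3 detected by western blot.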

[3] = test system: isogenic HCT116 R361H cells; assay: Colony formation assay; type: cell-based, human; settings: TGF-β 10 ng/mL, Ro-31-8220 1 μM, Go-6983 10 μM, 15-day treatment
In short: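 Single-cell suspensions seeded at 1,000 to 2,000 cells/well in 6-well plates, treated next day with TGF-β, test compound, or the combination. Agent-containing medium renewed every 3 days for 15 days. Colonies stained with crystal violet and colony area quantified from images. Mean ± SD, three independent experiments; Student's t-test.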

[4] = target: T1, SMAD4^R361H-SMAD3 PPI (Homo sapiens, UniProt Q13485, R361H); assay: TR-FRET assay for SMAD4^R361H/SMAD3 PPI in HEK293T cell lysate; type: binding; settings: primary screening, compounds 20 μM
Target sequence in this assay (P84022 whole entry partner, one chain of several): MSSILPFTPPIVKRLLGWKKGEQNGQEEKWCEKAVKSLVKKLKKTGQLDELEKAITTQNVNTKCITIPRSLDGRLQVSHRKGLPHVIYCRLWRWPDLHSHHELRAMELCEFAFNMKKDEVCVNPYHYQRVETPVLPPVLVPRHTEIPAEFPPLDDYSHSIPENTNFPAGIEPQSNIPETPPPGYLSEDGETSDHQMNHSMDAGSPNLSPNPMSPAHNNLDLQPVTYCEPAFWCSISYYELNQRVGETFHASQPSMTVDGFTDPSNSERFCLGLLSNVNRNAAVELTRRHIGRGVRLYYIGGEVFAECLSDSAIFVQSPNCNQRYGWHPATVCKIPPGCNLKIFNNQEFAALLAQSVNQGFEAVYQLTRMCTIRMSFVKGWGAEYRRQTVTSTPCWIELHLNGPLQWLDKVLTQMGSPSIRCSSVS

[5] = test system: isogenic HCT116 R361H cells; assay: Flow cytometry-based cell-cycle analysis; set-up: species or system human; settings: TGF-β 10 ng/mL, Ro-31-8220 1 μM, Go-6983 10 μM
In short: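 Cells serum-starved 24 h, then placed in 10% FBS medium with TGF-β (10 ng/mL) and/or test compound for 24 h. Fixed in 70% ethanol overnight at 4°C, RNase-treated (1 mg/ml, 30 min, 37°C), stained with 40 μg/ml PI for 30 min. 5,000 cells per sample analysed by flow cytometry; % G1/S given as mean ± SD of three independent experiments.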

[6] = test system: isogenic HCT116 R361H cells; assay: Transcriptome profiling; type: cell-based, human; settings: TGF-β 10 ng/mL, compound 1 μM
[7] = test system: SMAD4/SMAD3 transcriptional activity (SBE-luc); assay: SBE-driven luciferase reporter assay; type: cell-based, human; settings: isogenic HCT116 R361H cells pre-treated with compound
In short: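 […] cells in 6-well plates co-transfected with SBE4-Luc (1 μg) and Renilla (0.1 μg) plasmids. After 24 h, cells pretreated 6 h with test compound, then stimulated with TGF-β for 18 h. Dual-Glo read-out as Firefly/Renilla ratio, expressed as TGF-β-induced fold-of-change; assays repeated three times.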

[8] = test system: isogenic HCT116 cells (SMAD4 WT, null, R361H); assay: Cell viability assay; type: cell-based, human
In short: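 Isogenic HCT116 WT, SMAD4-null and R361H cells given TGF-β (10 ng/mL), test compound, or both; vehicle/DMSO controls. CellTiter-Blue added and incubated at 37°C. Fluorescence read at Ex 545/Em 615 nm, medium-only blank subtracted, normalized to untreated controls (% C). Mean ± SD of three independent experiments; Student's t-test.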

[9] = target: T2, SMAD4^R361H (Homo sapiens, UniProt Q13485, R361H); assay: Cycloheximide; type: cell-based; settings: RCM-1 cells, CHX chase
T2 sequence (Q13485 1-552 R361H): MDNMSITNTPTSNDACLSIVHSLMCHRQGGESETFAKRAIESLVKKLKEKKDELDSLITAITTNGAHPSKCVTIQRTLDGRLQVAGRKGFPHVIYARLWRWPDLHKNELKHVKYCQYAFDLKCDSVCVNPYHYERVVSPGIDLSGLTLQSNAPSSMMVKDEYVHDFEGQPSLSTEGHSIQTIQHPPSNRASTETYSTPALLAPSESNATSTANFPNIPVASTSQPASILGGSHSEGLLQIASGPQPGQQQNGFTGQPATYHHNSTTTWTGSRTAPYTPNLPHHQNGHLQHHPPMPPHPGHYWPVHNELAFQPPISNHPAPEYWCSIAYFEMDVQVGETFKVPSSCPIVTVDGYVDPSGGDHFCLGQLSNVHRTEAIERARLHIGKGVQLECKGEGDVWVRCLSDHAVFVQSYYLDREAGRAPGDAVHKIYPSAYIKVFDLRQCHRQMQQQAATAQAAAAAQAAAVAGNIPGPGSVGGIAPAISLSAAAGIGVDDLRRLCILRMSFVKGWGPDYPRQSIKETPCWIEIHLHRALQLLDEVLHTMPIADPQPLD
In short: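 RCM-1 cells grown 24 h in 24-well plates, then given 100 μg/mL cycloheximide with test compound or DMSO. At each time point cells scraped into 2X SDS sample buffer and boiled 5 min. Run on 10% SDS-PAGE and blotted with anti-SMAD4; SMAD4 densitometry normalized to β-actin. Performed three times.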

[10] = test system: isogenic HCT116 cells (SMAD4 R361H, null); assay: Western blot of TGF-β-induced p15, p21, N-cadherin and Vimentin proteins; type: cell-based, human; settings: R361H mutant cells, TGF-β 10 ng/mL, compound 1 μM
In short: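 Isogenic HCT116 SMAD4-null or R361H cells treated with TGF-β (10 ng/mL) and/or test compound (1 μM). Lysates run on 10% SDS-PAGE and transferred to nitrocellulose (100 V, 2 h, 4°C). Membranes blocked 1 h in 5% milk/TBST, probed overnight at 4°C, and developed by chemiluminescence. Representative of three independent experiments.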

[11] = target: T3, SMAD4 WT (Homo sapiens, UniProt Q13485); assay: Cellular thermal shift assay; type: cell-based; settings: HCT116 cells, 10 μM for 8 h, compared with the DMSO control
T3 sequence (Q13485 1-552): T2 sequence (Q13485 1-552 R361H) with H361R
In short: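 Cells at 60% confluency in 100 mm dishes given 10 μM test compound for 8 h. Pellets in PBS aliquoted and heated at 45~65 °C for 3 min, lysed by three liquid nitrogen/25 °C freeze-thaw cycles, spun 20,000g for 20 min at 4 °C. Soluble SMAD protein western-blotted with actin loading control. Thermal curves from densitometry; mean ± SD, three independent experiments.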

[12] = target: T1, SMAD4^R361H-SMAD3 PPI; assay: Endogenous co-immunoprecipitation of SMAD4 complex in RCM-1 cells; type: cell-based; settings: 10 μM for 8 h, endogenous proteins
In short: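 RCM-1 cells in 100 mm dishes exposed to 10 μM test compound or DMSO for 8 h, then lysed in PBS by sonication. About 1.5 mg total protein per IP incubated with antibody overnight at 4 °C, then with protein […] agarose beads 4 h at 4 °C. Beads washed four times in PBS; eluates probed for SMAD3 by western blot.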
Target sequence in this assay (P84022 2-425 partner limits assumed, one chain of several): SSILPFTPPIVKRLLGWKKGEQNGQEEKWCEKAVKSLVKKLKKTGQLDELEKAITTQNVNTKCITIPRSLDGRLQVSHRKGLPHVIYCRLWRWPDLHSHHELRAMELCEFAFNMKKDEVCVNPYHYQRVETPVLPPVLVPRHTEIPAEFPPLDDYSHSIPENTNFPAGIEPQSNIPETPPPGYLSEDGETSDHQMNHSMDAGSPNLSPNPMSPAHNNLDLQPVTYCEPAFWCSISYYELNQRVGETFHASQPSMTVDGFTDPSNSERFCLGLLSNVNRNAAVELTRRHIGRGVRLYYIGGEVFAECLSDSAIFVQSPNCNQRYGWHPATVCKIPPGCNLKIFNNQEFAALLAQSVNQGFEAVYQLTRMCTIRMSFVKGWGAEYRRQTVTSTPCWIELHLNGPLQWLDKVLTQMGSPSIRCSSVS

SMAD4^D351H/SMAD3 PPI, sequence (Q13485 whole entry D351H): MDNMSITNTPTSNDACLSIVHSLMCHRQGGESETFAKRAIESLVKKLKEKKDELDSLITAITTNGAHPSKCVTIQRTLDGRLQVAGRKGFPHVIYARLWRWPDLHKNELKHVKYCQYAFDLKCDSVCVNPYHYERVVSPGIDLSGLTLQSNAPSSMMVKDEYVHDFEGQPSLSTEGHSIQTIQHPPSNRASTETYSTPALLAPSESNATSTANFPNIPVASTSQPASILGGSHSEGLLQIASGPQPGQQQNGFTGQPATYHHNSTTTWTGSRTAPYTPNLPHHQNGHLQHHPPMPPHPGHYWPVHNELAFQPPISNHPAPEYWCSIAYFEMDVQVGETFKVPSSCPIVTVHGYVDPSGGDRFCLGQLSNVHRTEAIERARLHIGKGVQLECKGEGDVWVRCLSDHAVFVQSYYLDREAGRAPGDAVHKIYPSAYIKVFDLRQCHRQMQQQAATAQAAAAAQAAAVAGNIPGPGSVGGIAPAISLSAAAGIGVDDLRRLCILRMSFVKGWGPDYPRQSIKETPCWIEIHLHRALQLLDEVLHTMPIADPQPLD
SMAD4^D351H/SMAD3 PPI, sequence (P84022 whole entry partner): as the sequence (P84022 whole entry partner, one chain of several) above
SMAD4^R361H interaction with R-SMADs, sequence (P84022 whole entry partner, one chain of several): as above

| SMILES | compound-induced TR-FRET signal for SMAD4^R361H with SMAD3 compared with other R-SMADs [1] | SMAD3 level in the D351H GST pull-down complex [2] | colony area in combination with TGF-β [3] | potentiation effect (ΔTR-FRET) compared with the DMSO control [4] [%] | sensitivity to TGF-β-induced G1/S cell-cycle arrest [5] | response to TGF-β in terms of DEGs [6] | TGF-β-induced SBE-luc activity [7] | sensitivity to TGF-β-induced growth suppression (cell viability) ([8]; SMAD4 R361H cells, with TGF-β 10 ng/mL, Ro-31-8220 1 μM, Go-6983 10 μM) | growth inhibition, compound alone ([8]; SMAD4 WT, null and R361H cells, 1 μM) | SMAD4^R361H protein half-life compared with DMSO control [9] | SMAD4^R361H protein half-life ([9]; compound-treated) | TGF-β-induced expression of p15, p21, N-cadherin and Vimentin proteins [10] | increase of Tm (ΔTm) of SMAD4 WT [11] | amount of SMAD3 in the SMAD4-R361H immune-complex [12] |
| --- | --- | --- | --- | --- | --- | --- | --- | --- | --- | --- | --- | --- | --- | --- |
| COc1ccc2c(c1)c(C1=C(c3c[nH]c4ccccc34)C(=O)NC1=O)cn2CCCN(C)C [Go-6983] | significantly higher | significantly restored | A similar effect | > 40 |  |  |  |  |  |  |  |  |  |  |
| Cn1cc(C2=C(c3cn(CCCSC(=N)N)c4ccccc34)C(=O)NC2=O)c2ccccc21 [Ro-31-8220] | significantly higher | significantly restored | significantly decreased colony area | > 40 | regained sensitivity | reestablished to a similar degree to that of WT cells | restored to a level similar to that of the WT cells | restored the sensitivity | did not result in any significant growth inhibition | no significant difference | about 2 h | significant increase | but not WT or SMAD3 | drastically restored |
